73 sequences from the array DNA melting data of Ke et al. (doi:10.1101/2024.01.08.574731) can be followed below.

A short description of series [1]: folding enthalpy; higher = less favourable; fluorescence melt of hairpins on a sequencing array, two-state fit. The settings on record: sodium 0.088 M. The procedure, abridged: (§1)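 Folding enthalpy and melting temperature were estimated with bootstrapped two-state fits and combined across four replicates by inverse-variance weighting, with fitted temperatures raised by 9.35 °C to match UV melts. The data were Cy3 fluorescence of library hairpins, with annealed Cy3 and quencher oligos, on a sequenced MiSeq flow cell in 50 mM Na-HEPES pH 8.0, 25 mM NaCl, imaged in 2.5 °C steps up to 60 °C and normalised to pre-quench Cy3 and control constructs.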

A short description of series [2]: melting temperature; fluorescence melt of hairpins on a sequencing array, two-state fit, raised by 9.35 °C to match UV melts. The settings on record: sodium 0.088 M. The method in brief: as §1

As to GCATTGCGAAAGCCTTGC (((..((....))..))), in series [1], the folding enthalpy was -25 kcal/mol. Besides, in series [2], the Tm was 39.3 °C.
For GCATTGGGAAACCAGTGC (((.(((....))).))), the folding enthalpy in series [1] was -34.4 kcal/mol. In addition, in series [2], the Tm was found to be 50.7 °C.
Turning to GCATTTCCGAAAGGATGC (((..(((....)))))), the folding enthalpy in series [1] was -21.6 kcal/mol. Also, the Tm in series [2] is 38.4 °C.
With GCATTTCGAAAGAACTGC (((.(((....))).))), the folding enthalpy in series [1] was -32.1 kcal/mol. Also, the Tm in series [2] was 43 °C.
The corresponding values for GCATTTGAAAAAATGC ((((((....)))))) are -30.9 kcal/mol and 52.8 °C.
The corresponding values for GCATTTGGAAACAAGTGC (((.(((....))).))) are -26.2 kcal/mol and 46.3 °C.
In the same order, the values of GCCAAAACGAAAGTTGGC (((..(((....)))))) are -30.7 kcal/mol and 51.4 °C.
For GCCAAACGAAAGTTGGC (((.(((....)))))), the folding enthalpy in series [1] is -34.5 kcal/mol. Also, the Tm in series [2] stood at 56.8 °C.
In the same order, the values of GCCAAAGGAAACTTTGAC (.(((((....))))).) are -21.9 kcal/mol and 32.3 °C.
In the same order, the values of GCCAAAGGAAACTTTGGC (((((((....))))))) are -44.4 kcal/mol and 64 °C.
In the same order, the values of GCCAACGAAAGTTGAGGC ((((((....)))..))) are -19.4 kcal/mol and 48.5 °C.
Regarding GCCAACGGAAACGCTGGC ((((.((....)).)))), in series [1], the folding enthalpy was -40 kcal/mol. In series [2], the Tm worked out at 52 °C.
The corresponding values for GCCAACGGAAACGTTGAC (.(((((....))))).) are -16.5 kcal/mol and 46.5 °C.
In the same order, the values of GCCAAGACGAAAGTCGGC (((..(((....)))))) are -23.7 kcal/mol and 54.6 °C.
As for GCCAAGCGAAAGCAGGGC (((..((....))..))), the folding enthalpy in series [1] is -26.4 kcal/mol. The Tm in series [2] came to 60.4 °C.
In the same order, the values of GCCAAGCGAAAGCATTGC ((.(.((....)).).)) are -11.2 kcal/mol and 32.5 °C.
In the same order, the values of GCCAAGCGAAAGCCCGGC (((..((....))..))) are -20.7 kcal/mol and 45.8 °C.
The corresponding values for GCCAAGCGAAAGCCTAGC ((.(.((....)).).)) are -9.82 kcal/mol and 31.2 °C.
Consider GCCAAGCGAAAGCTCTGC ((..(((....)))..)), for which the folding enthalpy in series [1] was -11.4 kcal/mol. For the same sequence, in series [2], the Tm turned out to be 31.2 °C.
The corresponding values for GCCAAGCGAAAGCTGAGC ((..(((....)))..)) are -15.3 kcal/mol and 47.7 °C.
The corresponding values for GCCAAGCGAAAGCTGGC (((.(((....)))))) are -28.3 kcal/mol and 68.5 °C.
In the same order, the values of GCCAAGCGAAAGCTTCGC ((.((((....)))).)) are -16.8 kcal/mol and 50.4 °C.
With GCCAAGGCGAAAGCCGGC (((..(((....)))))), the folding enthalpy in series [1] is -15.7 kcal/mol. In series [2], the Tm came to 65.8 °C.
On to GCCAAGGGAAACCCTGGC ((((.((....)).)))), for which the folding enthalpy in series [1] is -31.9 kcal/mol. Moreover, in series [2], the Tm came out at 52.2 °C.
Regarding GCCAATGGAAACATTGGC (((((((....))))))), the folding enthalpy in series [1] is -38.3 kcal/mol. Further, the Tm in series [2] was found to be 67.8 °C.
Take GCCAATTCGAAAGAAGGC (((..(((....)))))): in series [1], the folding enthalpy is -20.6 kcal/mol. In addition, in series [2], the Tm worked out at 38 °C.
The corresponding values for GCCACAACGAAAGTTGGC (((..(((....)))))) are -15.3 kcal/mol and 48.5 °C.
The corresponding values for GCCACACGAAAGTGGGC (((.(((....)))))) are -24.6 kcal/mol and 60.4 °C.
In the same order, the values of GCCACGCGAAAGCAAGGC (((..((....))..))) are -22.9 kcal/mol and 57.2 °C.
As to GCCACGCGAAAGCAGGGC (((..((....))..))), the folding enthalpy in series [1] was -23.5 kcal/mol. Further, in series [2], the Tm came out at 61.6 °C.
For the sequence GCCACGCGAAAGCATAGC ((.(.((....)).).)), in series [1], the folding enthalpy is -9.06 kcal/mol. In addition, the Tm in series [2] is 26.7 °C.
In the same order, the values of GCCACGCGAAAGCGGCGC ((..(((....)))..)) are -15.9 kcal/mol and 60.8 °C.
Take GCCACGCGAAAGCGTAGC ((.((((....)))).)): the folding enthalpy in series [1] is -16.9 kcal/mol. Besides, the Tm in series [2] was 55.8 °C.
In the same order, the values of GCCACTACGAAAGTAGGC (((..(((....)))))) are -13.1 kcal/mol and 41.5 °C.
In the same order, the values of GCCACTCCGAAAGGAGGC (((..(((....)))))) are -8.62 kcal/mol and 43.9 °C.
The corresponding values for GCCACTCGAAAGAGAGGC (((.(((....))).))) are -39.1 kcal/mol and 60 °C.
Regarding GCCAGACGAAAGTCCGGC (((.(((....))).))), the folding enthalpy in series [1] is -27.6 kcal/mol. Further, in series [2], the Tm is 60.1 °C.
The corresponding values for GCCAGACGAAAGTCGGGC (((.(((....))).))) are -34 kcal/mol and 68.6 °C.
In the case of GCCAGAGGAAACTCCGGC (((.(((....))).))), the folding enthalpy in series [1] is -24.4 kcal/mol. Further, the Tm in series [2] was 45.6 °C.
For GCCAGAGGAAACTTTGGC ((((.((....)).)))), in series [1], the folding enthalpy is -32.8 kcal/mol. Further, in series [2], the Tm was found to be 47.4 °C.
In the same order, the values of GCCAGATCGAAAGATGGC (((..(((....)))))) are -27.4 kcal/mol and 48.2 °C.
The corresponding values for GCCAGCGAAAGCTCGGC ((((((....))).))) are -28.4 kcal/mol and 60.8 °C.
The corresponding values for GCCAGCGAAAGCTCGGGC ((((((....)))..))) are -20.4 kcal/mol and 52.3 °C.
On to GCCAGCGAAAGCTCTGGC ((((((....)))..))), for which the folding enthalpy in series [1] was -24.5 kcal/mol. The Tm in series [2] is 50.6 °C.
On to GCCAGCGAAAGCTTCGGC ((((((....)))..))), for which, in series [1], the folding enthalpy is -23.7 kcal/mol. In addition, in series [2], the Tm worked out at 47.8 °C.
The corresponding values for GCCAGCGAAAGCTTTGGC ((((((....)))..))) are -23.8 kcal/mol and 51.4 °C.
The corresponding values for GCCAGCGGAAACACCGGC (((.(.(....).).))) are -10.2 kcal/mol and 27.6 °C.
The corresponding values for GCCAGCGGAAACGCCGGC (((.(((....))).))) are -26.3 kcal/mol and 57.1 °C.
In the case of GCCAGGCCGAAAGGCGGC (((..(((....)))))), the folding enthalpy in series [1] is -18.4 kcal/mol. For the same sequence, the Tm in series [2] worked out at 64.9 °C.
For GCCAGGCGAAAGCATCGC ((.(.((....)).).)), the folding enthalpy in series [1] is -8.22 kcal/mol. Moreover, in series [2], the Tm was 36.1 °C.
The corresponding values for GCCAGGCGAAAGCCCCGC ((..(((....)))..)) are -11.6 kcal/mol and 28.1 °C.
The corresponding values for GCCAGGCGAAAGCCCGGC (((.(((....))).))) are -24.5 kcal/mol and 66.2 °C.
The corresponding values for GCCAGGCGAAAGCCGTGC ((..(((....)))..)) are -13.6 kcal/mol and 50 °C.
As for GCCAGGCGAAAGCCTCGC ((.((((....)))).)), in series [1], the folding enthalpy was -17.4 kcal/mol. Moreover, the Tm in series [2] was 54 °C.
The corresponding values for GCCAGGCGAAAGCTTCGC ((.(.((....)).).)) are -8.82 kcal/mol and 40.5 °C.
The corresponding values for GCCAGGGGAAACCTTGGC ((((.((....)).)))) are -43.9 kcal/mol and 53.4 °C.
As for GCCAGTCCGAAAGGAGGC (((..(((....)))))), the folding enthalpy in series [1] was -22.1 kcal/mol. Further, the Tm in series [2] stood at 44.4 °C.
The corresponding values for GCCATAACGAAAGTTGGC (((..(((....)))))) are -30.9 kcal/mol and 49.3 °C.
The corresponding values for GCCATACGAAAGTAAGGC (((.(((....))).))) are -35.1 kcal/mol and 52.6 °C.
In the same order, the values of GCCATAGGAAACCATGGC (((((.(....).))))) are -34.2 kcal/mol and 47.7 °C.
On to GCCATCCCGAAAGGGGGC (((..(((....)))))), for which the folding enthalpy in series [1] was -18.1 kcal/mol. Further, the Tm in series [2] was 51.8 °C.
On to GCCATCCGAAAGGACGGC (((.(((....))).))), for which the folding enthalpy in series [1] is -40.2 kcal/mol. The Tm in series [2] is 55.7 °C.
The corresponding values for GCCATCGAAAGATCAGGC ((((((....)))..))) are -24.9 kcal/mol and 37.7 °C.
With GCCATCGAAAGATCGGGC ((((((....)))..))), the folding enthalpy in series [1] was -25.1 kcal/mol. The Tm in series [2] stood at 41.6 °C.
The corresponding values for GCCATCGAAAGATCTGGC ((((((....)))..))) are -25.9 kcal/mol and 36.1 °C.
The corresponding values for GCCATCGAAAGATGGGC ((((((....))).))) are -15.4 kcal/mol and 63.2 °C.
The corresponding values for GCCATCGAAAGATGGGGC ((((((....)))..))) are -12.8 kcal/mol and 54.4 °C.
In the case of GCCATCGCGAAAGCGGGC (((..(((....)))))), in series [1], the folding enthalpy was -17.4 kcal/mol. For the same sequence, the Tm in series [2] turned out to be 53.9 °C.
The corresponding values for GCCATCGGAAACGACGGC (((.(((....))).))) are -35.5 kcal/mol and 52.1 °C.
The corresponding values for GCCATGCCGAAAGGCGGC (((..(((....)))))) are -18.6 kcal/mol and 59.2 °C.
The corresponding values for GCCATGCGAAAGCAAGGC (((.(((....))).))) are -42.6 kcal/mol and 60.5 °C.
Take GCCATGCGAAAGCAGGC (((.(((....)))))): the folding enthalpy in series [1] is -21.8 kcal/mol. In addition, in series [2], the Tm amounted to 64.4 °C.
As for GCCATGCGAAAGCATTGC ((.((((....)))).)), the folding enthalpy in series [1] is -21.2 kcal/mol. The Tm in series [2] came out at 54 °C.
